Results on 10 compounds are retold here after ChEMBL document CHEMBL1159047, “Synthesis and biological evaluation of antitumour-active betulin derivatives” (Bioorg Med Chem, 2010).

Calls of active or inactive are those of the source. The rule behind the calls is not given here.

Assay [1] in a line: Cytotoxicity against human 518A2 cells after 96 hrs by SRB assay. In kind it is functional, cell-based. The settings on record: 518A2, 96 h. Put shortly: (§1)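 Monolayer cells grown in RPMI 1640 with 10% heat-inactivated FBS and penicillin/streptomycin at 37 °C, 5% CO2. Cells were seeded and, after 24 h, exposed to serial dilutions (0–30 µM; DMSO or DMF ≤0.5% final) for 96 h. They were then fixed with 10% TCA at 4 °C, stained with 0.4% SRB and dissolved in 10 mM Tris, with absorbance read at 570 nm. IC50 comes from semi-log dose–response curves of survival versus untreated controls, from ≥3 independent experiments.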
For orientation: The SRB assay estimates cell density from bound dye.

The next assay concerns A-431. The assay is described as follows: Cytotoxicity against human A431 cells after 96 hrs by SRB assay. Type of assay: functional, cell-based. The note with it: A-431, 96 h. In short, it runs like this:
as §1

Assay [2] is described as follows: Cytotoxicity against human A253 cells after 96 hrs by SRB assay. Type of assay: functional, cell-based. The note with it: A253, 96 h. Put shortly:
as §1

The next assay deals with FaDu. The assay is described as follows: Cytotoxicity against human FADU cells after 96 hrs by SRB assay. Type of assay: functional, cell-based. Put shortly:
as §1

The subject of another assay is A549. The assay is described as follows: Cytotoxicity against human A549 cells after 96 hrs by SRB assay. Type of assay: functional, cell-based. The settings on record: A549, 96 h. Put shortly:
as §1

A further assay has as its system A2780. The assay is described as follows: Cytotoxicity against human A2780 cells after 96 hrs by SRB assay. Type of assay: functional, cell-based. The note with it: A2780, 96 h. Put shortly: as §1
Assay [3] concerns DLD-1. The assay is described as follows: Cytotoxicity against human DLD1 cells after 96 hrs by SRB assay. In kind it is functional, cell-based. The settings on record: DLD-1, 96 h. In short, it runs like this: as §1
In the next assay the test system is HCT-8. The assay is described as follows: Cytotoxicity against human HCT8 cells after 96 hrs by SRB assay. In kind it is functional, cell-based. The settings on record: HCT-8, 96 h. Put shortly: as §1
For another assay, the system named is HCT-116. The assay is described as follows: Cytotoxicity against human HCT116 cells after 96 hrs by SRB assay. In kind it is functional, cell-based. The note with it: HCT-116, 96 h. In short, it runs like this: as §1
The subject of another assay is HT-29. The assay is described as follows: Cytotoxicity against human HT-29 cells after 96 hrs by SRB assay. In kind it is functional, cell-based. The note with it: HT-29, 96 h. Put shortly: as §1
Another assay has as its system SW480. The assay is described as follows: Cytotoxicity against human SW480 cells after 96 hrs by SRB assay. Type of assay: functional, cell-based. The note with it: SW480, 96 h. In short, it runs like this: as §1
The test system of assay [4] is 8505C. The assay is described as follows: Cytotoxicity against human 8505C cells after 96 hrs by SRB assay. Type of assay: functional, cell-based. In short, it runs like this:
as §1

The subject of the next assay is SW-1736. The assay is described as follows: Cytotoxicity against human SW1736 cells after 96 hrs by SRB assay. Type of assay: functional, cell-based. The settings on record: SW-1736, 96 h. In short, it runs like this:
as §1

The next assay relates to MCF7. The assay is described as follows: Cytotoxicity against human MCF7 cells after 96 hrs by SRB assay. In kind it is functional, cell-based. The settings on record: MCF7, 96 h. In short, it runs like this: as §1
The nature of assay [5]: Cytotoxicity against human Liposarcoma cells after 96 hrs by SRB assay. Type of assay: functional, cell-based. Put shortly:
as §1

In another assay the test system is 518A2. The assay is described as follows: Growth inhibition of human 518A2 cells at 30 uM after 96 hrs by SRB assay. Type of assay: functional, cell-based. Put shortly: (§2)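 Same SRB set-up: RPMI 1640 with 10% FBS at 37 °C, 5% CO2, and a 96 h exposure starting 24 h after seeding (DMSO or DMF ≤0.5% final). Percent viable cells relative to untreated controls is read at 30 µM, the top concentration of the 0–30 µM dilution series. Cells were fixed with TCA, stained with SRB and read at 570 nm; ≥3 independent experiments.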

The subject of assay [6] is DLD-1. The assay is described as follows: Growth inhibition of human DLD1 cells at 30 uM after 96 hrs by SRB assay. Type of assay: functional, cell-based. Put shortly:
as §2

The test system of assay [7] is 8505C. The assay is described as follows: Growth inhibition of human 8505C cells at 30 uM after 96 hrs by SRB assay. Type of assay: functional, cell-based. Put shortly: as §2
For another assay, the species on record is Homo sapiens. The assay is described as follows: Growth inhibition of human Liposarcoma cells at 30 uM after 96 hrs by SRB assay. In kind it is functional. In short, it runs like this: as §2

As for `C=C(C)[C@@H]1CC[C@]2(C(=O)CC(=O)OCC)CC[C@]3(C)[C@H](CC[C@@H]4[C@@]5(C)CC[C@H](OC(C)=O)C(C)(C)[C@@H]5CC[C@]43C)[C@@H]12`, the IC50 turned out to be 2.5 µM in assay [1]; 2.6 µM in the assay on A-431; 2.2 µM in [2]; 3 µM in the assay with FaDu; 2.2 µM in the assay on A549; 1.8 µM in the assay on A2780. Moreover, the IC50 amounted to 3.9 µM in the assay with DLD-1 [3]; 3 µM in the assay with HCT-8; 2.4 µM with HCT-116; 12 µM with HT-29; 2.2 µM in the assay with SW480; 2.3 µM in the assay with 8505C [4]. The IC50 in the assay with SW-1736 amounted to 2.3 µM; in the assay with MCF7, 6.8 µM; in [5], 2.2 µM.

As for `CCOC(=O)CC(=O)C[C@H]1O[C@@H]2[C@@H]3[C@H]4CC[C@@H]5[C@@]6(C)CC[C@H](OC(C)=O)C(C)(C)[C@@H]6CC[C@@]5(C)[C@]4(C)CC[C@@]31CCC2(C)C`, the IC50 in [1] turned out to be 10.4 µM; with A-431 it was 9.8 µM; in assay [2] it was 10.9 µM; with FaDu, 7 µM; in the assay with A549, 5.2 µM; in the assay on A2780, 4.7 µM. Moreover, the IC50 in the assay with DLD-1 [3] is 7.2 µM; with HCT-8, 6.1 µM; in the assay with HCT-116, 7 µM; in the assay on HT-29, 13.2 µM; with SW480, 5.8 µM; in the assay on 8505C [4], 8.9 µM. In addition, the IC50 was 11.3 µM in the assay on SW-1736, 9.2 µM with MCF7 and 10.5 µM in assay [5].

Take `CCOC(=O)C[C@H]1O[C@@H]2[C@@H]3[C@H]4CC[C@@H]5[C@@]6(C)CC[C@H](OC(C)=O)C(C)(C)[C@@H]6CC[C@@]5(C)[C@]4(C)CC[C@@]31CCC2(C)C`: the 50% inhibitory concentration (IC50) in the assay with A-431 turned out to be 22.6 µM; in assay [2], 25.1 µM; with FaDu it was 24.7 µM; in the assay on A549, 21.9 µM; with A2780 it was 11.9 µM; with HCT-8, 12 µM. For the same compound, the IC50 is 9.3 µM with HCT-116; 16.7 µM in the assay with HT-29; 17.3 µM in the assay with SW480; 25.9 µM in the assay with SW-1736; 27.1 µM with MCF7. Also, the “growth inhibition (GI)” value with 518A2, with DLD-1 [6], in the assay on 8505C [7] and in the assay filed under Homo sapiens was “inactive” in each case.

Regarding `C=C(C)[C@@H]1CC[C@]2(C(=O)[C@H]3CCOC3=O)CC[C@]3(C)[C@H](CC[C@@H]4[C@@]5(C)CC[C@H](OC(C)=O)C(C)(C)[C@@H]5CC[C@]43C)[C@@H]12` (mixture of isomers), the IC50 in assay [1] was determined as 9.5 µM; in the assay with A-431, 7.3 µM; in assay [2], 7 µM; in the assay on FaDu, 5.8 µM; with A549, 5.5 µM; in the assay with A2780, 6.4 µM. Also, the IC50 in the assay on DLD-1 [3] was determined as 9.5 µM; in the assay with HCT-8, 7.8 µM; in the assay on HCT-116, 6.2 µM; with HT-29, 14.8 µM; with SW480, 9.6 µM; with 8505C [4], 9.2 µM. For the same compound, the IC50 in the assay with SW-1736 was determined as 6.2 µM; in the assay on MCF7, 7.7 µM; in [5], 10 µM.

As for `C=C(C)[C@@H]1CC[C@]2([C@H](O)[C@H]3C=CC(=O)O3)CC[C@]3(C)[C@H](CC[C@@H]4[C@@]5(C)CC[C@H](OC(C)=O)C(C)(C)[C@@H]5CC[C@]43C)[C@@H]12`, the IC50 worked out at 16.5 µM in [1]; 8.9 µM with A-431; 15.7 µM in assay [2]; 12.3 µM with FaDu; 17 µM in the assay on A549; 8.8 µM with A2780. In addition, the IC50 in the assay with DLD-1 [3] worked out at 16.3 µM; with HCT-8, 14.7 µM; in the assay with HCT-116, 8.5 µM; with HT-29, 29.9 µM; with SW480, 12.8 µM; with 8505C [4] it was 17 µM. Further, the IC50 in the assay with SW-1736 came out at 14.7 µM; in the assay with MCF7, 12.5 µM; in assay [5], 15.9 µM.

In the case of `C=C(C)[C@@H]1CC[C@]2([C@@H]3O[C@H]3C(=O)N(CC)CC)CC[C@]3(C)[C@H](CC[C@@H]4[C@@]5(C)CC[C@H](OC(C)=O)C(C)(C)[C@@H]5CC[C@]43C)[C@@H]12`, the 50% inhibitory concentration (IC50) was 7 µM in [1]; 4.3 µM with A-431; 3.5 µM in assay [2]; 5.9 µM in the assay on FaDu; 5.6 µM in the assay on A549; 4.7 µM with A2780. The concentration for half-maximal inhibition (IC50) was 7.9 µM in the assay on DLD-1 [3]; 2.7 µM in the assay on HCT-8; 2.3 µM in the assay on HCT-116; 9.6 µM in the assay with HT-29; 6 µM with SW480; 8.3 µM in the assay on 8505C [4]. The IC50 amounted to 2.7 µM in the assay with SW-1736, 4.6 µM in the assay on MCF7 and 7.7 µM in assay [5].

Turning to `C=C(C)[C@@H]1CC[C@]2(C(=O)O)CC[C@]3(C)[C@H](CC[C@@H]4[C@@]5(C)CC[C@H](O)C(C)(C)[C@@H]5CC[C@]43C)[C@@H]12` [BETULINIC ACID], half-maximal inhibition in [5] (IC50) was put at 9.7 µM.

Consider `C=C(C)[C@@H]1CC[C@]2([C@H](O)CC(=O)CC(=O)OCC)CC[C@]3(C)[C@H](CC[C@@H]4[C@@]5(C)CC[C@H](OC(C)=O)C(C)(C)[C@@H]5CC[C@]43C)[C@@H]12`, for which the IC50 in assay [1] is 11.6 µM; in the assay on A-431, 16.1 µM; in assay [2], 10 µM; with FaDu, 10.5 µM; with A549 it was 16.8 µM; with A2780, 9.1 µM. For the same compound, the IC50 in the assay with DLD-1 [3] worked out at 9.3 µM; with HCT-8, 11.3 µM; in the assay on HCT-116 it was 13 µM; in the assay on HT-29, 18.5 µM; in the assay on SW480 it was 13 µM; in the assay on 8505C [4] it was 9.6 µM. Besides, the half-maximal inhibitory concentration (IC50) in the assay with SW-1736 was found to be 10.6 µM; in the assay with MCF7, 13.9 µM; in assay [5], 9 µM.

On to `C=C(C)[C@@H]1CC[C@]2([C@H](O)CC(=O)CC(=O)OCC)CC[C@]3(C)[C@H](CC[C@@H]4[C@@]5(C)CC[C@H](OC)C(C)(C)[C@@H]5CC[C@]43C)[C@@H]12`, for which the IC50 came to 19.4 µM in assay [1]; 20.7 µM with A-431; 17 µM in assay [2]; 16.2 µM in the assay on FaDu; 14.6 µM in the assay on A549; 12.1 µM with A2780. For the same compound, the IC50 is 14 µM in the assay on DLD-1 [3]; 12.5 µM in the assay with HCT-8; 14.6 µM in the assay on HCT-116; 16.8 µM with HT-29; 15.3 µM in the assay on SW480; 17.6 µM in the assay with 8505C [4]. Moreover, the IC50 in the assay with SW-1736 came to 13.8 µM; in the assay on MCF7, 20.7 µM; in [5], 17.8 µM.

In the case of `C=C(C)[C@@H]1CC[C@]2(C(=O)CC(=O)OCC)CC[C@]3(C)[C@H](CC[C@@H]4[C@@]5(C)CC[C@H](OC)C(C)(C)[C@@H]5CC[C@]43C)[C@@H]12`, the IC50 in assay [1] was 6.3 µM; in the assay with A-431 it was 3.9 µM; in assay [2], 7.4 µM; in the assay with FaDu, 6.5 µM; with A549, 5.3 µM; with A2780, 4.3 µM. In addition, the half-inhibitory concentration (IC50) is 7.9 µM in the assay on DLD-1 [3]; 4.1 µM with HCT-8; 3.6 µM in the assay with HCT-116; 4.1 µM with HT-29; 5.9 µM with SW480; 7.9 µM in the assay on 8505C [4]. Also, the IC50 with SW-1736 is 7.2 µM; with MCF7, 4.7 µM; in assay [5], 6.4 µM.

Broadly, the IC50 is the concentration needed to halve the response being measured. A lower IC50 goes with greater potency.
